Structures are written as SMILES.

The target in assay [1] is Serine/threonine-protein kinase Chk2 (Homo sapiens) (UniProt O96017). As to the kind of experiment: Inhibition of CHK2 at 10 uM by HTRF assay relative to control. The gist of the method: (§1)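 HTRF kinase assay, one panel of kinases. Inhibitor stock 50 µM in 100% DMSO; tested at 10 µM. ATP and substrate at final levels near Km. Final buffer: 50 mM Hepes/NaOH pH 7.4, 40 µM Na3VO4, 0.005% Tween-20, 1 mM DTT, MnCl2 or MgCl2 at kinase-dependent levels. Started by adding ATP/substrate. Reaction run at room temperature, time varied by kinase. Detection mix in 50 mM Hepes pH 7.4, 0.1% BSA, 150 mM KF, incubated ≥1 h at room temperature. Activity expressed as % of uninhibited control; n=2.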
(TR-FRET usually uses a lanthanide donor and a delayed reading to cut background.)

The target of assay [2] is Insulin-like growth factor 1 receptor (Homo sapiens) (UniProt P08069). The experiment in a line: Inhibition of IGF1R at 10 uM by HTRF assay relative to control. The gist of the method:
as §1

Assay [3] deals with 3-phosphoinositide-dependent protein kinase 1 (Homo sapiens) (UniProt O15530). The experiment in a line: Inhibition of PDK1 at 10 uM by HTRF assay relative to control.
Sequence of 3-phosphoinositide-dependent protein kinase 1 (Homo sapiens) (O15530 whole entry, looked up): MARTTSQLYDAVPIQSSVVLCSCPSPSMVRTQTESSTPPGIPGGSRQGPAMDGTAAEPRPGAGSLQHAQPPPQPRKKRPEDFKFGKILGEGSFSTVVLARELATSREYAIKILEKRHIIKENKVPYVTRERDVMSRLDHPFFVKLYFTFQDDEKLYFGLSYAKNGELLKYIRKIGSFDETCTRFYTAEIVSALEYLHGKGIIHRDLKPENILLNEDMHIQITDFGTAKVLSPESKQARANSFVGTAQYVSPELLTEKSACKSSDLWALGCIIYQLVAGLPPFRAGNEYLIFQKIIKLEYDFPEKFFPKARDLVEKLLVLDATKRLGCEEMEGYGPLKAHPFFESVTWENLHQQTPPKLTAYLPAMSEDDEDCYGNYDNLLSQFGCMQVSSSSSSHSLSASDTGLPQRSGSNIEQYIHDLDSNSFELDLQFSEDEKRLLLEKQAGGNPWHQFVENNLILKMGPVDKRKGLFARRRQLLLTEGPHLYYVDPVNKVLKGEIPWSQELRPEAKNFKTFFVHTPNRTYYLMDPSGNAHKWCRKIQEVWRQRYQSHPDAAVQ
The target in assay [4] is Cyclin-dependent kinase 1 (Homo sapiens) (UniProt P06493). As to the kind of experiment: Inhibition of CDK1 at 10 uM by HTRF assay relative to control. In short, it runs like this: as §1
Assay [5] addresses MAP kinase-activated protein kinase 2 (Homo sapiens) (UniProt P49137). As to the kind of experiment: Inhibition of MAPKAPK2 at 10 uM by HTRF assay relative to control. The gist of the method:
as §1

In assay [6] the target is Protein kinase C gamma type (Homo sapiens) (UniProt P05129). As to the kind of experiment: Inhibition of PKCgamma at 10 uM by HTRF assay relative to control. In short, it runs like this:
as §1

Assay [7] has as its target Platelet-derived growth factor receptor beta (Homo sapiens) (UniProt P09619). As to the kind of experiment: Inhibition of PDGFRbeta at 10 uM by HTRF assay relative to control. In short, it runs like this:
as §1

The target in assay [8] is High affinity nerve growth factor receptor (Homo sapiens) (UniProt P04629). The experiment in a line: Inhibition of TrkA at 10 uM by HTRF assay relative to control. The gist of the method:
as §1

A short description of assay [9]: Inhibition of AMPKalpha at 10 uM by HTRF assay relative to control. In short, it runs like this:
as §1

The target of assay [10] is Protein kinase C alpha type (Homo sapiens) (UniProt P17252). The experiment in a line: Inhibition of PKCalpha at 10 uM by HTRF assay relative to control. In short, it runs like this:
as §1

The target in assay [11] is Tyrosine-protein kinase Lck (Homo sapiens) (UniProt P06239). As to the kind of experiment: Inhibition of Lck at 10 uM by HTRF assay relative to control. In short, it runs like this:
as §1

The target in assay [12] is Rho-associated protein kinase 2 (Homo sapiens) (UniProt O75116). The experiment in a line: Inhibition of ROCK2 at 10 uM by HTRF assay relative to control. In short, it runs like this: as §1
Assay [13] concerns the target T1, Serine/threonine-protein kinase Chk1 (Homo sapiens) (UniProt O14757).
T1 sequence (whole entry): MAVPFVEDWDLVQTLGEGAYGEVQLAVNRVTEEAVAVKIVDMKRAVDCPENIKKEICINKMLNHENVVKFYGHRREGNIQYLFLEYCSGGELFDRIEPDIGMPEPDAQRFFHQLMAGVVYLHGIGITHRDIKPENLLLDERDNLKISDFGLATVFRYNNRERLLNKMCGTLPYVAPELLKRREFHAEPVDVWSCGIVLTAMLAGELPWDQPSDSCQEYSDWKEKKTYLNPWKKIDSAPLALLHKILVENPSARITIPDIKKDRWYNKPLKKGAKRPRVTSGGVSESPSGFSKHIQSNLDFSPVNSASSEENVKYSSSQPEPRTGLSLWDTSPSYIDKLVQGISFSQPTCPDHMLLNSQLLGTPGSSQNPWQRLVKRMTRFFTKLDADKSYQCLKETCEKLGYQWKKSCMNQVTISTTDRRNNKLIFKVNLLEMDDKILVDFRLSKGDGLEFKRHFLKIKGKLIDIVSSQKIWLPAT
As to the kind of experiment: Inhibition of CHK1 at 10 uM by HTRF assay relative to control. In short, it runs like this:
as §1

Assay [14] deals with Calcium/calmodulin-dependent protein kinase type II subunit alpha (Homo sapiens) (UniProt Q9UQM7). The experiment in a line: Inhibition of CaMK2alpha at 10 uM by HTRF assay relative to control. In short, it runs like this: as §1
Sequence of Calcium/calmodulin-dependent protein kinase type II subunit alpha (Homo sapiens) (Q9UQM7 whole entry): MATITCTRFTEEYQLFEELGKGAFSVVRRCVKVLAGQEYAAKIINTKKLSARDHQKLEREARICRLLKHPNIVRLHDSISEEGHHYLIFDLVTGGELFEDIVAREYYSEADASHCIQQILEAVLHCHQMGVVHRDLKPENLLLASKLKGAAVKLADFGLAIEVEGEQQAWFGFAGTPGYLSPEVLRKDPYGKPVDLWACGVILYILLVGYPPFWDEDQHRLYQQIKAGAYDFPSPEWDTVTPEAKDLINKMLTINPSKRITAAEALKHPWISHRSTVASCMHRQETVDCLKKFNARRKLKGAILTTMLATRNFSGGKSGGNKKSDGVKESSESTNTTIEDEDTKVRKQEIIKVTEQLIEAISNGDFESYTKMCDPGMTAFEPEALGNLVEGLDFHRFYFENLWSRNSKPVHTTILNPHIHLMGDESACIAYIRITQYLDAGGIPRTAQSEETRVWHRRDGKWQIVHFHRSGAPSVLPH
Assay [15] concerns the target Mitogen-activated protein kinase 8 (Homo sapiens) (UniProt P45983). The experiment in a line: Inhibition of JNK1 at 10 uM by HTRF assay relative to control. In short, it runs like this: as §1
In assay [16] the target is T2, Inhibitor of nuclear factor kappa-B kinase subunit beta (Homo sapiens) (UniProt O14920).
T2 sequence (whole entry): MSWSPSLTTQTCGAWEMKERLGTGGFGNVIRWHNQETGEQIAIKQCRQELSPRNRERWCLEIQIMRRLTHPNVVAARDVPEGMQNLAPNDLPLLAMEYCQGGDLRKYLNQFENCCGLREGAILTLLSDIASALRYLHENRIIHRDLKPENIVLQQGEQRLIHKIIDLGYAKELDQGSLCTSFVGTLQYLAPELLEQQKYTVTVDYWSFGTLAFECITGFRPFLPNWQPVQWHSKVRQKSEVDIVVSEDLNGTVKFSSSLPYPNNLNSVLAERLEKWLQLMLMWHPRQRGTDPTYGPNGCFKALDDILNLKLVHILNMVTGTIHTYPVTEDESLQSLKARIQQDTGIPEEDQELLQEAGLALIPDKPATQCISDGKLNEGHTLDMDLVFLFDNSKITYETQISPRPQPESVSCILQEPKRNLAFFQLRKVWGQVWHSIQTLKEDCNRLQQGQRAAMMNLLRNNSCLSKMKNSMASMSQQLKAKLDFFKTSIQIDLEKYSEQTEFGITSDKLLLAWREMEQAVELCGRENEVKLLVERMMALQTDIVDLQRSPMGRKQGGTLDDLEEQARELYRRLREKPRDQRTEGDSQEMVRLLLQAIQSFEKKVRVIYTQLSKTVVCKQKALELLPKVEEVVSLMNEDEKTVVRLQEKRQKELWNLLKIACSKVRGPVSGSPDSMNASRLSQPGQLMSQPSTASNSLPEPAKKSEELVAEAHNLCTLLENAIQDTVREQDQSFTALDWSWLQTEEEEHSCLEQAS
As to the kind of experiment: Inhibition of IKK-beta at 10 uM by HTRF assay relative to control. In short, it runs like this: as §1

The target of assay [17] is Fibroblast growth factor receptor 1 (Homo sapiens) (UniProt P11362). As to the kind of experiment: Inhibition of FGFR1 at 10 uM by HTRF assay relative to control. The gist of the method: as §1
In assay [18] the target is Ribosomal protein S6 kinase alpha-3 (Homo sapiens) (UniProt P51812). The experiment in a line: Inhibition of RSK2 at 10 uM by HTRF assay relative to control. In short, it runs like this:
as §1

For assay [19], the target named is Tyrosine-protein kinase Fes/Fps (Homo sapiens) (UniProt P07332). As to the kind of experiment: Inhibition of FES at 10 uM by HTRF assay relative to control. In short, it runs like this: as §1
Sequence of Tyrosine-protein kinase Fes/Fps (Homo sapiens) (P07332 whole entry): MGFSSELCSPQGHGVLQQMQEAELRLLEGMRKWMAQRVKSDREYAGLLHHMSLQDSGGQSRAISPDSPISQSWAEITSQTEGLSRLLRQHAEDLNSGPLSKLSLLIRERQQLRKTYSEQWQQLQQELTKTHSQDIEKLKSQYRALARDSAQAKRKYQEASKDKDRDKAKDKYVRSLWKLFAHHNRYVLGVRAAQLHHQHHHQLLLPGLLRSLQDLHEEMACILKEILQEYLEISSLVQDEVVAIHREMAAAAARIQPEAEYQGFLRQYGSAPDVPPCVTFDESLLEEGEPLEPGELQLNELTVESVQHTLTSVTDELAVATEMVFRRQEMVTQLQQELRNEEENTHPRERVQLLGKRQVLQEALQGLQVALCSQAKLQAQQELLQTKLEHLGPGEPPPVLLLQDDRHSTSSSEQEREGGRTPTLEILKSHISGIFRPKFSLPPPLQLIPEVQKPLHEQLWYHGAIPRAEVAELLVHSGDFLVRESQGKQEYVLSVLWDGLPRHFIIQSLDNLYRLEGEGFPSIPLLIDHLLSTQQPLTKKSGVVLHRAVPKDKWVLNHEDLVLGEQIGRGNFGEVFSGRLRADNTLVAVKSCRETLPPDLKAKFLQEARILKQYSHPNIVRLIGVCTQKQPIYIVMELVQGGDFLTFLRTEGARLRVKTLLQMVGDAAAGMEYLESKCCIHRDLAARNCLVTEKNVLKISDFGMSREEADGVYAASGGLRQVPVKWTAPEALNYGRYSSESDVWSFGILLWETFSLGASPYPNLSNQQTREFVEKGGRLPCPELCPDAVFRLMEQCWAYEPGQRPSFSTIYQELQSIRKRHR
Assay [20] addresses Ribosomal protein S6 kinase beta-1 (Homo sapiens) (UniProt P23443). The experiment in a line: Inhibition of p70S6K at 10 uM by HTRF assay relative to control. In short, it runs like this:
as §1

Sequence of Insulin-like growth factor 1 receptor (Homo sapiens) (P08069 31-736 limits assumed): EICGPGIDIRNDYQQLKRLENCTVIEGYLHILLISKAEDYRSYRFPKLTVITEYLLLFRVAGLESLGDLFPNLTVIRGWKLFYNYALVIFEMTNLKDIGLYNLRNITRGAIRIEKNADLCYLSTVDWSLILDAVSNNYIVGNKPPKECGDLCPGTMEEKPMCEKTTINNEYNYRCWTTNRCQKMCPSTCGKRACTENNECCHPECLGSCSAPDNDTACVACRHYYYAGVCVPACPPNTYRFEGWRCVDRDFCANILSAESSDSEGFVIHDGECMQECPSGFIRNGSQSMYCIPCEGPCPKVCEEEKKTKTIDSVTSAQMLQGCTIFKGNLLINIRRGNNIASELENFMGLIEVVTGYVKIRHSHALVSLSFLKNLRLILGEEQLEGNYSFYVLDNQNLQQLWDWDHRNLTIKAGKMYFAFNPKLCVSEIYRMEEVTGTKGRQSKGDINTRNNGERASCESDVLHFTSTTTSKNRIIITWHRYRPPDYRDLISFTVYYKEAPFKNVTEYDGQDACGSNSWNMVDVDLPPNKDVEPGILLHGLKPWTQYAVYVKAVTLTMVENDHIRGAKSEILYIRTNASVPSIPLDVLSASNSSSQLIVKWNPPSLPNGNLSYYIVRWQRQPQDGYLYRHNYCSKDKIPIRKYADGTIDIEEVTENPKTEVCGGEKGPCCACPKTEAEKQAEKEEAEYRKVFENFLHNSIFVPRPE
Sequence of Insulin-like growth factor 1 receptor (Homo sapiens) (P08069 741-1367 limits assumed): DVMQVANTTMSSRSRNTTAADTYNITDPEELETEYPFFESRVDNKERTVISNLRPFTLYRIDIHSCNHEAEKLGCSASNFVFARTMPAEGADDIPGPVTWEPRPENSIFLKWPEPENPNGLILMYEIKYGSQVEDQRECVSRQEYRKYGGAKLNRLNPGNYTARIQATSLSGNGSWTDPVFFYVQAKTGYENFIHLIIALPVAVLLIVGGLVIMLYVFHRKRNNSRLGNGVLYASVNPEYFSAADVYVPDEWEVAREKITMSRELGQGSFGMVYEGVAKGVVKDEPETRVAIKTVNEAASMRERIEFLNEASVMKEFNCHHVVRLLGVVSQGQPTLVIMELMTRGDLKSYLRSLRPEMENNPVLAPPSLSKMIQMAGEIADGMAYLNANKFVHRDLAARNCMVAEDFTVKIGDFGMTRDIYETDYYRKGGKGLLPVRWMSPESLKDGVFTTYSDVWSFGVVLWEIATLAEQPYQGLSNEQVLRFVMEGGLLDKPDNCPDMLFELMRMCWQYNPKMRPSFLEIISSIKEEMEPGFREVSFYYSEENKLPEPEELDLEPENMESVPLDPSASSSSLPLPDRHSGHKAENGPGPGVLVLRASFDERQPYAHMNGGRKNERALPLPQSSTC
Sequence of Ribosomal protein S6 kinase beta-1 (Homo sapiens) (P23443 whole entry, looked up): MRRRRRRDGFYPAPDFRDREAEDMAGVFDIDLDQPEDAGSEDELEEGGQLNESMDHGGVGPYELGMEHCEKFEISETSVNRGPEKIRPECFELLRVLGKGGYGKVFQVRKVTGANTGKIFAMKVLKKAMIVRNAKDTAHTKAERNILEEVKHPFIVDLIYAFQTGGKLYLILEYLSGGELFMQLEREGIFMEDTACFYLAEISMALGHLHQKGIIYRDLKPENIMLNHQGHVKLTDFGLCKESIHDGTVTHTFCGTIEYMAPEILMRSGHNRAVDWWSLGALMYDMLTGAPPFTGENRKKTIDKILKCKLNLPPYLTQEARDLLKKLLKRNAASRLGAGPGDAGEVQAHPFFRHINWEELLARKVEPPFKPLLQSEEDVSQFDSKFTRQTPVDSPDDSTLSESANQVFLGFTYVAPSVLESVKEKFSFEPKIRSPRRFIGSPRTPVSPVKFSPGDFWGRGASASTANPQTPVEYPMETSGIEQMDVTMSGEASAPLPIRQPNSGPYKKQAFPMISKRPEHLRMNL
Sequence of MAP kinase-activated protein kinase 2 (Homo sapiens) (P49137 whole entry, looked up): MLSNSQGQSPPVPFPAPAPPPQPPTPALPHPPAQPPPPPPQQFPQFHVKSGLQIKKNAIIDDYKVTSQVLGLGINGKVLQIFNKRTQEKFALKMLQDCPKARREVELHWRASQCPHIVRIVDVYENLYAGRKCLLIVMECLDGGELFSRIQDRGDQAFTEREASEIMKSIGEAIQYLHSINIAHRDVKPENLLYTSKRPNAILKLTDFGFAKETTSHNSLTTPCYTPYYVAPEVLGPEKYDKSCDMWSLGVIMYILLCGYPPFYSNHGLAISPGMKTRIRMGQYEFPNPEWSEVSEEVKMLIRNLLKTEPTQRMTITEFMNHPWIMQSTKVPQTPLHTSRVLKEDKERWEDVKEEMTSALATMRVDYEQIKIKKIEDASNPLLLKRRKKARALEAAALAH

For `Nc1nc(Nc2ccc3ncsc3c2)cc(N2CCC[C@H]2C(=O)NCCc2cccc(I)c2)n1`, the inhibition (usually the share of the control response that was lost under treatment) in assay [1] stood at 1%; in [2], 0%; in [3] it was 7%; in assay [4], 0%; in [5], 3%; in [6] it was 0%. Also, the inhibition in assay [7] was found to be 14%; in assay [8], 5%; in [9], 6%; in assay [10] it was 0%; in assay [11] it was 0%; in assay [12], 1%. The inhibition in assay [13] was determined as 3%; in assay [14], 0%; in assay [15], 0%; in [16], 4%; in assay [17], 13%; in assay [18], 0%. For the same compound, the inhibition in assay [19] turned out to be 8%; in [20], 10%.

`Cc1cccc(N(C)c2cc(Nc3cccc(C(=O)NCc4ccncc4)c3)ncn2)c1`: the inhibition amounted to 5% in assay [1]; 0% in assay [2]; 0% in assay [3]; 7% in assay [4]; 0% in assay [5]; 2% in [6]. Besides, the inhibition in assay [7] came out at 33%; in assay [8] it was 13%; in assay [9], 0%; in assay [10], 0%; in assay [11], 9%; in assay [12] it was 0%. The inhibition in assay [13] came out at 3%; in assay [14] it was 0%; in assay [15] it was 19%; in assay [16] it was 0%; in [17], 0%; in assay [18] it was 3%. In addition, the inhibition in assay [19] was 22%; in assay [20], 9%.

`Nc1nc(Nc2ccc3ncsc3c2)cc(N2CCC[C@H]2C(=O)N[C@@H](CO)c2ccccc2)n1`: the inhibition in assay [1] is 2%; in assay [2], 7%; in assay [3] it was 2%; in assay [4] it was 0%; in assay [5], 1%; in [6], 1%. The inhibition in assay [7] was found to be 6%; in assay [8], 9%; in assay [9], 20%; in assay [10], 0%; in assay [11], 0%; in assay [12] it was 2%. Also, the inhibition worked out at 2% in [13]; 0% in [14]; 0% in assay [15]; 4% in assay [16]; 7% in [17]; 0% in assay [18]. The values for the inhibition in [19] and in assay [20] were 3% and 5%, respectively.

Regarding `O=C(NC1Cc2ccccc2C1)c1cccc(Nc2ccnc(N3CCN(c4ccccc4)CC3)n2)c1`, the inhibition in assay [1] was 1%; in assay [2], 0%; in assay [3] it was 0%; in [4], 0%; in assay [5] it was 4%; in assay [6] it was 3%. Also, the inhibition in [7] worked out at 8%; in assay [8], 5%; in assay [9], 9%; in assay [10], 0%; in assay [11], 0%; in assay [12], 1%. For the same compound, the inhibition in assay [13] turned out to be 2%; in assay [14] it was 0%; in assay [15], 0%; in [16] it was 1%; in [17], 2%; in assay [18], 0%. Moreover, the inhibition in [19] was found to be 5%; in assay [20] it was 9%.

As for `Nc1nc(Nc2ccc(C(=O)NCCc3ccncc3)cc2)cc(N2CCOCC2)n1`, the inhibition in [1] worked out at 0%; in [2], 0%; in [3], 1%; in [4] it was 0%; in assay [5] it was 1%; in assay [6], 0%. Moreover, the inhibition in [7] was found to be 13%; in assay [8], 7%; in assay [9], 0%; in assay [10] it was 0%; in assay [11] it was 0%; in assay [12] it was 1%. For the same compound, the inhibition is 2% in [13]; 0% in assay [14]; 11% in assay [15]; 4% in assay [16]; 0% in assay [17]; 0% in assay [18]. Besides, the inhibition in assay [19] worked out at 9%; in [20] it was 11%.
